The text below walks through data of publication PMC6044853 (ACS Omega, 2017).

In brackets after ≈: the same amount, converted by molar mass.

In general, MIC refers to the least concentration at which growth counts as inhibited. In general, inhibition refers to the relative decrease from the control value, in per cent.

One series deals with USA300 #1799. Nature of the series: MIC, clinical isolate strain 8. It counts as cell-based. The conditions noted are these: Staphylococcus aureus, USA300, read-out: MIC strain 8. The method in brief:
(§1)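 Broth microdilution per CLSI guidelines. MIC is the lowest concentration preventing visible bacterial growth. MIC is reported in μg/mL, with S. aureus values also converted to μM.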

Another series relates to USA300 #757. As to the kind of experiment: MIC, clinical isolate strain 7. It counts as cell-based. Conditions: Staphylococcus aureus, USA300, read-out: MIC strain 7. The method in brief: as §1
The subject of the next series is S. aureus ATCC 43300. Nature of the series: MIC, clinical isolate strain 5. Conditions: Staphylococcus aureus, ATCC43300, read-out: MIC strain 5. It counts as cell-based. Put shortly:
as §1

The subject of the next series is USA300 #417. As to the kind of experiment: MIC, clinical isolate strain 6. Conditions: Staphylococcus aureus, USA300, read-out: MIC strain 6. It counts as cell-based. Put shortly: as §1
For a further series, the system named is G. mellonella larvae. As to the kind of experiment: Toxicity in G. mellonella larvae. It counts as in vivo, Galleria mellonella. The conditions noted are these: 50 and 100 mg/kg in 50% PEG in saline, injected, 48 h. Put shortly:
(§2)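 G. mellonella model: groups of 10 last-instar larvae weighing 200–300 mg, held at 37 °C. Test compound is dissolved in 50% PEG in saline (0 [vehicle], 50, 100 mg/kg) and injected into the last left proleg with a Hamilton syringe. Mortality is scored every 12 h for 48 h. Survival is analysed by log rank and χ² test (1 degree of freedom), with three independent experiments.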

In series [1] the test system is green fluorescent protein-tagged FtsZ in B. subtilis 168. Nature of the series: Z-ring visualization of B. subtilis 168. It counts as cell-based, Bacillus subtilis. Put shortly:
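B. subtilis 168 expressing functional GFP-tagged FtsZ is treated with compound or DMSO. Z-ring formation is imaged by fluorescence microscopy alongside matching phase-contrast images.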

Series [2] has as its system B. subtilis 168. As to the kind of experiment: MIC, B. subtilis 168. It counts as cell-based. The conditions noted are these: Bacillus subtilis, 168, read-out: MIC B. subtilis 168.
A further series concerns S. aureus ATCC 29247. As to the kind of experiment: MIC, clinical isolate strain 1. Conditions: Staphylococcus aureus, ATCC29247, read-out: MIC strain 1. It counts as cell-based. The method in brief: as §1
The subject of a further series is USA300 #2690. Nature of the series: MIC, clinical isolate strain 9. The conditions noted are these: Staphylococcus aureus, USA300, read-out: MIC strain 9. It counts as cell-based. Put shortly:
as §1

Series [3] addresses T1, S. aureus FtsZ (Staphylococcus aureus, UniProt P0A031).
T1 sequence (P0A031 1-390): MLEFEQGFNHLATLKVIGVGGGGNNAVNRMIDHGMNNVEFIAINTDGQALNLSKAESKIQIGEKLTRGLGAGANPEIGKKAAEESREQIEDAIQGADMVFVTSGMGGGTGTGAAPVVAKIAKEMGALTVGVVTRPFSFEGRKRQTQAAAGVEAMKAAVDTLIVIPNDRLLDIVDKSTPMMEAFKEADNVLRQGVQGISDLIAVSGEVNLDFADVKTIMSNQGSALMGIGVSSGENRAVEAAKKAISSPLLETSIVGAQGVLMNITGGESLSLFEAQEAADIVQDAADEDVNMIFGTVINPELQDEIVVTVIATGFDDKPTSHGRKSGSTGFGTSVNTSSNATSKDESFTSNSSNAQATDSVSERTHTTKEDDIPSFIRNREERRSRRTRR
Nature of the series: GTPase hydrolysis activity assay. It counts as biochemical. The conditions noted are these: read-out: inhibition of GTPase hydrolysis activity.

The target of series [4] is T1, S. aureus FtsZ. As to the kind of experiment: Light scattering assay of FtsZ polymerization. It counts as biochemical. Conditions: 30 μM compound, vs 1% DMSO vehicle.
Series [5] deals with S. aureus strain ATCC 29213. As to the kind of experiment: MIC, broth microdilution. It counts as cell-based, Staphylococcus aureus. Conditions: S. aureus 29213; Table 1. The method in brief: as §1
For orientation: In broth dilution the organism is exposed to a series of concentrations in liquid medium.

Series [6] relates to E. coli strain ATCC 25922. Nature of the series: MIC, broth microdilution. It counts as cell-based. The conditions noted are these: Escherichia coli, ATCC25922, read-out: MIC E. coli. Put shortly:
as §1

The test system of series [7] is B. subtilis 168. As to the kind of experiment: Bacterial morphology of B. subtilis 168. It counts as cell-based, Bacillus subtilis. Conditions: sublethal concentration; DMSO-treated cells < 5 μm.
Series [8] can be described thus: Solubility in aqueous medium. It counts as physicochemical. Conditions: precipitation in aqueous medium at >80 μM.
The test system of series [9] is G. mellonella larvae infected with MRSA ATCC 43300. As to the kind of experiment: Antimicrobial efficacy in G. mellonella model of infection. It counts as in vivo, Galleria mellonella. Conditions: 2.5 × 10^6 CFU/larva MRSA ATCC 43300. The method in brief: as §2
The target of series [10] is T1, S. aureus FtsZ. Nature of the series: STD NMR study. It counts as binding. The method in brief: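 Saturation transfer difference NMR with purified S. aureus FtsZ at 600 MHz and 298 K. For group epitope mapping, each proton's STD signal is integrated relative to the strongest STD signal, set to 100%.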

Consider `COc1cccc(OC)c1C(=O)N[C@@H]1C(=O)N2[C@@H]1SC(C)(C)[C@@H]2C(=O)O` [methicillin, reference compound], for which the MIC is 64 µg/mL (≈ 168 µM) in the series on USA300 #1799, 64 µg/mL (≈ 168 µM) with USA300 #757, greater than 64 µg/mL in the series on S. aureus ATCC 43300 and greater than 64 µg/mL in the series on USA300 #417.

Turning to `CCC(CC)c1cc(CCN2CCCN(Cc3ccc(C(F)(F)F)cc3)CC2)nc(-c2ccncc2)n1` [14av_amine16, 1-(2-(6-(Pentan-3-yl)-2-(pyridin-4-yl)pyrimidin-4-yl)ethyl)-4-(4-(trifluoromethyl)benzyl)-1,4-diazepane], the “toxicity to G. mellonella larvae (survival)” value in the series on G. mellonella larvae was “did not kill the G. mellonella larvae”. Further, in [1], the Z-ring localization entry is listed as “obvious mislocalization of the Z-ring”. The minimal inhibitory concentration (MIC) came to 6 µg/mL (≈ 11.7 µM) in the series on USA300 #1799; 12 µM (≈ 6.14 µg/mL) with B. subtilis 168 [2]; 6 µg/mL (≈ 11.7 µM) with USA300 #757; 4 µg/mL (≈ 7.82 µM) with S. aureus ATCC 29247; 6 µg/mL (≈ 11.7 µM) in the series on USA300 #2690; 6 µg/mL (≈ 11.7 µM) in the series with S. aureus ATCC 43300. The MIC in [6] is greater than 64 µg/mL; in the series with USA300 #417, 6 µg/mL (≈ 11.7 µM). Moreover, the inhibition at 50 µM on S. aureus FtsZ [3] was roughly 20%. In addition, on S. aureus FtsZ [3], the inhibition at 75 µM was roughly 25%. The “inhibition of FtsZ polymerization” value against S. aureus FtsZ [4] is reported as “complete inhibition”. The “MIC S. aureus” value in [5] was 4 µg/mL (≈ 7.82 µM). Besides, the “MIC S. aureus, number in parentheses calculated in μM” value in series [5] was 8 µM (≈ 4.09 µg/mL). The average cell length in the series on B. subtilis 168 [7] is listed as greater than 20 μm. Besides, the compound solubility result in [8] was “poor compound solubility”. Also, in [9] (50 mg/kg), the “survival time of infected larvae” value was 36 h. Further, in [9] (100 mg/kg, 48 h), the “survival rate of infected larvae” value is reported as 20%. Further, at S. aureus FtsZ [10], the “binding to FtsZ protein by STD NMR” value was “binds to FtsZ protein”.
